Data as given in ChEMBL document CHEMBL2380254, “Optimization of tocotrienols as antiproliferative and antimigratory leads” (Eur J Med Chem, 2013).

Experiments:
[1] = test system: MCF7; assay: Growth inhibition of human MCF7 cells assessed as cell growth at 10 uM after 48 hrs by sulforhodamine B assay; type: functional; settings: MCF7, 48 h, read-out: Activity
Summary of the method: (§1)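 Single-dose NCI-60 screen: adherent cells in RPMI 1640 with 5% FBS were exposed to 10 µM for 48 h at 37 °C after a 24 h preincubation. They were fixed in situ with cold TCA (10% final), stained with 0.4% SRB in 1% acetic acid, solubilized in 10 mM Tris base, and read at 515 nm. Percent growth was taken relative to time-zero and control plates.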

[2] = test system: SF-295; assay: Growth inhibition of human SF295 cells assessed as cell growth at 10 uM after 48 hrs by sulforhodamine B assay; type: functional; settings: SF-295, 48 h, read-out: Activity; summary of the method: as §1
[3] = test system: UACC-62; assay: Growth inhibition of human UACC62 cells assessed as cell growth at 10 uM after 48 hrs by sulforhodamine B assay; type: functional; settings: UACC-62, 48 h, read-out: Activity
Summary of the method: (§2)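 Single-dose NCI-60 test at 10 µM. Cells were grown in RPMI 1640 with 5% FBS and 2 mM L-glutamine, preincubated 24 h, with T0 plates TCA-fixed. Exposure was 48 h at 37 °C, 5% CO2. Cells were fixed with cold TCA (final 10%, 4 °C, 60 min), stained with SRB and read at 515 nm. Percent growth was taken relative to T0 and untreated control; negative values denote cell kill.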

[4] = test system: 786-0; assay: Growth inhibition of human 786-0 cells assessed as cell growth at 10 uM after 48 hrs by sulforhodamine B assay; type: functional; settings: 786-0, 48 h, read-out: Activity
Summary of the method: (§3)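 NCI-60 single-dose screen at 10 µM: cells in RPMI 1640 with 5% FBS, preincubated 24 h, then exposed 48 h at 37 °C. TCA fixation (16% final for suspension cells), SRB staining, absorbance 515 nm. Percent growth relative to time-zero and untreated control plates; negative values indicate cell kill.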

[5] = test system: HCT-116; assay: Growth inhibition of human HCT116 cells assessed as cell growth at 10 uM after 48 hrs by sulforhodamine B assay; type: functional; settings: HCT-116, 48 h, read-out: Activity; summary of the method: as §3
[6] = Growth inhibition of human NCI-ADR-RES cells assessed as cell growth at 10 uM after 48 hrs by sulforhodamine B assay; type: functional; settings: read-out: Activity; summary of the method: as §1
[7] = test system: OVCAR-3; assay: Growth inhibition of human OVCAR3 cells assessed as cell growth at 10 uM after 48 hrs by sulforhodamine B assay; type: functional; settings: OVCAR-3, 48 h, read-out: Activity; summary of the method: as §1
[8] = test system: U-251; assay: Growth inhibition of human U251 cells assessed as cell growth at 10 uM after 48 hrs by sulforhodamine B assay; type: functional; settings: U-251, 48 h, read-out: Activity; summary of the method: as §2
[9] = test system: HCT-15; assay: Growth inhibition of human HCT15 cells assessed as cell growth at 10 uM after 48 hrs by sulforhodamine B assay; type: functional; settings: HCT-15, 48 h, read-out: Activity; summary of the method: as §3
[10] = Growth inhibition of human Hs 578T cells assessed as cell growth at 10 uM after 48 hrs by sulforhodamine B assay; type: functional; settings: read-out: Activity; summary of the method: as §3
[11] = test system: MCF7; assay: Antiproliferative activity against human MCF7 cells by MTT assay; type: functional, cell-based
Summary of the method: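 Cells plated at 8 × 10^3/well (MDA-MB-231) or 10^4/well (MCF7) in 96-well plates. Compounds fed in media with 5% FBS (MDA-MB-231) or 1% FBS (MCF7). MTT read-out of viable cells.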

[12] = Growth inhibition of human Hs 578T cells after 48 hrs by sulforhodamine B assay; type: functional
Summary of the method: (§4)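 NCI-60 screen: cells in RPMI 1640 with 5% FBS and 2 mM glutamine, 5000–40,000 cells/well, preincubated 24 h. Five concentrations (10-fold dilutions; 100 to 0.001 µM) applied for 48 h at 37 °C. TCA fixation, SRB stain, absorbance at 515 nm. Time-zero plates included; GI50 where 100×(T−T0)/(C−T0)=50.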

[13] = test system: TK-10; assay: Growth inhibition of human TK10 cells after 48 hrs by sulforhodamine B assay; type: functional; settings: TK-10, 48 h
Summary of the method: (§5)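 NCI-60 five-dose screen. Cells were grown in RPMI 1640 with 5% FBS and 2 mM L-glutamine, plated at 5000–40,000 cells/well and incubated 24 h before dosing, with T0 plates TCA-fixed. DMSO stocks were diluted to doses of […] and exposed 48 h at 37 °C, 5% CO2. Cells were fixed with cold TCA (final 10%, 60 min, 4 °C), stained with 0.4% SRB in 1% acetic acid for 10 min, solubilized in 10 mM trizma base and read at 515 nm. GI50 is where 100×(T−T0)/(C−T0)=50.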

[14] = test system: M14; assay: Growth inhibition of human M14 cells after 48 hrs by sulforhodamine B assay; type: functional; settings: M14, 48 h; summary of the method: as §4
[15] = test system: UACC-62; assay: Growth inhibition of human UACC62 cells after 48 hrs by sulforhodamine B assay; type: functional; settings: UACC-62, 48 h; summary of the method: as §5
[16] = test system: NCI-H23; assay: Growth inhibition of human NCI-H23 cells after 48 hrs by sulforhodamine B assay; type: functional; settings: NCI-H23, 48 h
Summary of the method: (§6)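 NCI-60 panel cells grown in RPMI 1640 with 5% FBS and 2 mM L-glutamine, seeded at 5000–40,000 cells/well and preincubated 24 h. Five 10-fold dilutions (0.001–100 µM) from DMSO stocks were added for 48 h at 37 °C. Adherent cells were fixed with cold TCA (10% final) for 60 min at 4 °C, stained with 0.4% SRB, and read at 515 nm. GI50 was set where 100×(T−T0)/(C−T0)=50.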

[17] = Growth inhibition of human NCI-ADR-RES cells after 48 hrs by sulforhodamine B assay; type: functional; summary of the method: as §6
[18] = test system: HOP-62; assay: Growth inhibition of human HOP62 cells after 48 hrs by sulforhodamine B assay; type: functional; settings: HOP-62, 48 h; summary of the method: as §4
[19] = test system: HCT-116; assay: Growth inhibition of human HCT116 cells after 48 hrs by sulforhodamine B assay; type: functional; settings: HCT-116, 48 h; summary of the method: as §4
[20] = test system: PC-3; assay: Growth inhibition of human PC3 cells after 48 hrs by sulforhodamine B assay; type: functional; settings: PC-3, 48 h; summary of the method: as §6
[21] = test system: LOX IMVI; assay: Growth inhibition of human LOXIMVI cells after 48 hrs by sulforhodamine B assay; type: functional; summary of the method: as §4
[22] = test system: T47D; assay: Growth inhibition of human T47D cells after 48 hrs by sulforhodamine B assay; type: functional; summary of the method: as §5
[23] = test system: SN12C; assay: Growth inhibition of human SN12C cells after 48 hrs by sulforhodamine B assay; type: functional; summary of the method: as §5
[24] = test system: RXF 393; assay: Growth inhibition of human RXF393 cells after 48 hrs by sulforhodamine B assay; type: functional; settings: RXF 393, 48 h; summary of the method: as §6
[25] = test system: MOLT-4; assay: Growth inhibition of human MOLT4 cells after 48 hrs by sulforhodamine B assay; type: functional; settings: MOLT-4, 48 h
Summary of the method: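 NCI-60 suspension lines in RPMI 1640 with 5% FBS and 2 mM L-glutamine, preincubated 24 h. A five-concentration 10-fold series (0.001–100 µM) was given for 48 h at 37 °C. Settled cells were fixed with 80% TCA (16% final), stained with SRB, and read at 515 nm. GI50 was taken where 100×(T−T0)/(C−T0)=50, with T0 plates fixed at drug addition.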

| SMILES | growth at 10 µM [1] [%] | growth at 10 µM [2] [%] | growth at 10 µM [3] [%] | growth at 10 µM [4] [%] | growth at 10 µM [5] [%] | growth at 10 µM [6] [%] | growth at 10 µM [7] [%] | growth at 10 µM [8] [%] | growth at 10 µM [9] [%] | growth at 10 µM [10] [%] | IC50 [11] [µM] | also measured |
| --- | --- | --- | --- | --- | --- | --- | --- | --- | --- | --- | --- | --- |
| COc1ccc(CCNCc2c(O)c(C)c(C)c3c2CC[C@@](C)(CC/C=C(\C)CC/C=C(\C)CCC=C(C)C)O3)cc1OC | 29.3 | 102 | 98.3 | 78.1 | 47.1 | 91.4 | 101 | 83.7 | 104 | 121 |  |  |
| CC(C)=CCC/C(C)=C/CC/C(C)=C/CC[C@]1(C)CCc2c(CNCCc3ccc(O)cc3)c(O)c(C)c(C)c2O1 | 36.9 | 105 | 106 | 78.2 | 61.4 | 95 | 97.1 | 93 | 106 | 133 |  |  |
| CC(C)=CCC/C(C)=C/CC/C(C)=C/CC[C@]1(C)CCc2c3c(c(C)c(C)c2O1)OCN(CCCCCCCCCCO)C3 | 93.4 | 111 | 103 | 99.2 | 78.4 | 99.2 | 94.8 | 78.7 | 91.1 | 96.5 | 19.4 |  |
| CC(C)=CCC/C(C)=C/CC/C(C)=C/CC[C@]1(C)CCc2c3c(c(C)c(C)c2O1)OCN(CCCCCCCCCCCCO)C3 | 100 | 93.5 | 89.5 | 110 | 102 | 97.9 | 109 | 90.3 | 100 | 103 | > 20 |  |
| CC(C)=CCC/C(C)=C/CC/C(C)=C/CC[C@]1(C)CCc2c3c(cc(C)c2O1)OCN(CCCCCCCCCCCCO)C3 | 26.3 | 93.3 | 67.2 | 97 | 51.6 | 79.9 | 89.5 | 59.1 | 82.9 | 93.2 | > 20 |  |
| CC(C)=CCC/C(C)=C/CC/C(C)=C/CC[C@]1(C)CCc2c3c(c(C)c(C)c2O1)OCN(CCCCO)C3 | 10.1 | 97.2 | 96.6 | 72.8 | -72.3 | 57.5 | 79.9 | 14.8 |  | 91.6 | > 20 | GI50 [12]: > 10 µM; GI50 [13]: > 10 µM; GI50 [14]: 5.99 µM; GI50 [15]: > 10 µM; GI50 [16]: > 10 µM; GI50 [17]: > 10 µM; GI50 [18]: 5.95 µM; GI50 [19]: 2 µM; GI50 [20]: 8.37 µM; GI50 [21]: 2.22 µM; GI50 [22]: > 10 µM; GI50 [23]: 7.98 µM; GI50 [24]: 5.63 µM; GI50 [25]: 3.46 µM |
| CC(C)=CCC/C(C)=C/CC/C(C)=C/CC[C@]1(C)CCc2c3c(c(C)c(C)c2O1)OCN(CCCCCCO)C3 | -69.5 | 61.7 | 86.7 | 33.7 | -92.7 | 30.1 |  | -75.2 | 38.4 | 90.4 | > 20 | GI50 [12]: 3.04 µM; GI50 [13]: 3.01 µM; GI50 [14]: 3.11 µM; GI50 [15]: 2.67 µM; GI50 [16]: 2.84 µM; GI50 [17]: 2.87 µM; GI50 [18]: 2.7 µM; GI50 [19]: 2.87 µM; GI50 [20]: 2.52 µM; GI50 [21]: 2.83 µM; GI50 [22]: 2.84 µM; GI50 [23]: 2.5 µM; GI50 [24]: 2.3 µM; GI50 [25]: 2.92 µM |
| CC(C)=CCC/C(C)=C/CC/C(C)=C/CC[C@]1(C)CCc2c3c(c(C)c(C)c2O1)OCN(CCc1ccc(O)cc1)C3 | 16.9 | 100 | 104 | 77.3 | 37.7 | 83.6 | 98.2 | 81.8 | 102 | 91.8 | 10.6 |  |
| COc1ccc(CCN2COc3c(C)c(C)c4c(c3C2)CC[C@@](C)(CC/C=C(\C)CC/C=C(\C)CCC=C(C)C)O4)cc1OC | 77.5 | 108 | 96.5 | 94.9 | 91.9 | 101 | 105 | 88.4 | 102 | 198 | > 20 |  |
| CC(C)=CCC/C(C)=C/CC/C(C)=C/CC[C@]1(C)CCc2cc(O)c(C)c(C)c2O1 [GAMMA-TOCOTRIENOL] | 84.1 | 105 | 108 | 114 | 109 | 96.9 | 110 | 102 | 102 | 102 | 7.1 |  |
| CC(C)=CCC/C(C)=C/CC/C(C)=C/CC[C@]1(C)CCc2c3c(cc(C)c2O1)OCN(CCCCCCCCCCO)C3 | 59.2 | 114 | 109 | 85.3 | 65.6 | 99.9 | 94.3 | 74 | 96.9 | 99 | 4.6 |  |
